Two compounds from ChEMBL document CHEMBL1155469, “Peptide nucleic acids conjugated to short basic peptides show improved pharmacokinetics and antisense activity in adipose tissue” (J Med Chem, 2010) can be followed below.

The test system of data set [1] is Mus musculus. As to the kind of experiment: Inhibition of IR expression in Balb/C mouse liver assessed as upregulation of IR-A transcript at 1.5 umol/kg, ip administered thrice a week for 2 weeks measured 48 hrs after last dose by quantitative RT-PCR analysis.
Data set [2] deals with Mus musculus. As to the kind of experiment: Inhibition of IR expression in Balb/C mouse kidney assessed as reduction in IR-B transcript at 1.5 umol/kg, ip administered thrice a week for 2 weeks measured 48 hrs after last dose […]. Format: functional, organism-based. The method in brief: (§1)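 Male Balb/c mice, n=4 per group, dosed i.p. in PBS and sacrificed 48 h after last dose. Liver, kidney and adipose tissue homogenised at once in 4 M guanidine isothiocyanate, 25 mM EDTA, 50 mM Tris-HCl pH 6. RNA purified on columns and run by fluorescence-based quantitative RT-PCR. Target transcript levels normalised to cyclophilin A and expressed relative to saline-treated controls.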
Background: A western blot detects proteins with antibodies after separation by electrophoresis.

The test system of data set [3] is Mus musculus. As to the kind of experiment: Acute toxicity in Balb/C mouse assessed as change in spleen weight at 1.5 to 6.0 umol/kg, ip administered thrice a week for 2 weeks measured 48 hrs after last dose. It is filed as organism-based. The note with it: in vivo. The method in brief:
(§2)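 Male Balb/c mice aged 6–8 weeks, n=4 per group, dosed i.p. with compound suspended in PBS and filter sterilized, 10 ul/g body weight. Body weight tracked throughout the live phase. Under isoflurane anaesthesia, terminal cardiac-puncture bleed; serum taken for transaminases and other chemistries. Sacrifice by cervical dislocation 48 h after last dose, with liver and spleen weighed at necropsy. Kidneys examined by histopathology.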

In data set [4] the test system is Mus musculus. The experiment in a line: Acute toxicity in Balb/C mouse assessed as reduction in body weight at 1.5 to 6.0 umol/kg, ip administered thrice a week for 2 weeks measured 48 hrs after last dose. Format: organism-based. The note with it: in vivo. The method in brief: as §2
Data set [5] concerns Mus musculus. As to the kind of experiment: Acute toxicity in Balb/C mouse assessed as change in plasma chemistry at 1.5 to 6.0 umol/kg, ip administered thrice a week for 2 weeks measured 48 hrs after last dose. The note with it: in vivo. It is filed as organism-based. The method in brief: as §2
Data set [6] concerns Mus musculus. The experiment in a line: Inhibition of IR expression in Balb/C mouse kidney assessed as upregulation of IR-A transcript at 6.0 umol/kg, ip administered thrice a week for 2 weeks measured 48 hrs after last dose […]. It is filed as functional, organism-based. The method in brief: as §1
Data set [7] concerns Mus musculus. As to the kind of experiment: Acute toxicity in Balb/C mouse assessed as reduction in body weight at 10.5 umol/kg, ip administered thrice a week for 2 weeks measured 48 hrs after last dose. Format: organism-based. As to conditions: in vivo. In outline:
as §2

Data set [8] concerns Mus musculus. The experiment in a line: Acute toxicity in Balb/C mouse assessed as change in liver weight at 1.5 to 6.0 umol/kg, ip administered thrice a week for 2 weeks measured 48 hrs after last dose. Format: organism-based. As to conditions: in vivo. In outline:
as §2

For data set [9], the system named is Mus musculus. The experiment in a line: Inhibition of IR expression in Balb/C mouse kidney assessed as upregulation of IR-A transcript at 1.5 umol/kg, ip administered thrice a week for 2 weeks measured 48 hrs after last dose […]. Format: functional, organism-based. In outline: as §1
The test system of data set [10] is Mus musculus. The experiment in a line: Inhibition of IR expression in Balb/C mouse adipose tissue assessed as reduction in IR-B transcript at 6.0 umol/kg, ip administered thrice a week for 2 weeks measured 48 hrs after last dose […]. Also on record: scale not given: the % may be the effect or the level left. It is filed as functional. In outline: as §1

Data set [11] concerns Mus musculus. The experiment in a line: Inhibition of IR expression in Balb/C mouse liver assessed as upregulation of IR-A transcript at 6.0 umol/kg, ip administered thrice a week for 2 weeks measured 48 hrs after last dose by quantitative RT-PCR analysis.
For data set [12], the system named is Mus musculus. The experiment in a line: Inhibition of IR expression in Balb/C mouse adipose tissue assessed as upregulation of IR-A transcript at 6.0 umol/kg, ip administered thrice a week for 2 weeks measured 48 hrs after last dose by […]. Set-up: scale not given: the % may be the effect or the level left. It is filed as functional. The method in brief:
as §1

The test system of data set [13] is Mus musculus. The experiment in a line: Inhibition of IR expression in Balb/C mouse kidney assessed as reduction in IR-B transcript at 6.0 umol/kg, ip administered thrice a week for 2 weeks measured 48 hrs after last dose […]. It is filed as functional, organism-based. The method in brief:
as §1

The test system of data set [14] is Mus musculus. As to the kind of experiment: Toxicity in Balb/C mouse assessed as change in serum AST levels at 10 to 40 mg/kg, ip administered thrice a week for 2 weeks measured 48 hrs after last dose. Also on record: dose 10-40 mg/kg, route intraperitoneal. The note with it: in vivo. Format: organism-based. The method in brief: (§3)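 Male Balb/c mice, 6–8 wk, n=4/group, received compound i.p. in PBS (10 ul/g) 3x/wk for 2 wk. Body weight was monitored throughout. At 48 h after the last dose, mice were anesthetized with isoflurane and bled by cardiac puncture. Serum AST, ALT, BUN, bilirubin, glucose and triglycerides were compared with the saline group. ALT rise below 2x normal was counted as absent.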

A short description of data set [15]: Drug level in Balb/C mouse adipose tissue at 40 mg/kg, ip administered thrice a week for 2 weeks measured 48 hrs after last dose. Also on record: dose 40 mg/kg, route intraperitoneal. As to conditions: read-out: Drug uptake. It is filed as ADME, organism-based. The method in brief:
(§4)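 Male Balb/c mice, 6–8 wk, n=4/group, dosed i.p. in PBS 3x/wk for 2 wk at 40 mg/kg and killed 48 h after the last dose. Liver, kidney and adipose tissue were homogenized in SDS extraction buffer and diluted to 0.2 mg tissue/mL. They were hybridized with a digoxigenin/biotin cutting probe, captured on NeutrAvidin, and digested with nuclease S1. Anti-digoxigenin-AP fluorescence was read and quantified against a 0.1–100 nM standard ladder, in quadruplicate.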

Data set [16] concerns Mus musculus. As to the kind of experiment: Toxicity in Balb/C mouse assessed as change in serum triglyceride levels at 10 to 40 mg/kg, ip administered thrice a week for 2 weeks measured 48 hrs after last dose. As to conditions: in vivo. Set-up: dose 10-40 mg/kg, route intraperitoneal. It is filed as organism-based. In outline: as §3
Data set [17] deals with Mus musculus. As to the kind of experiment: Toxicity in Balb/C mouse assessed as change in serum bilirubin levels at 10 to 40 mg/kg, ip administered thrice a week for 2 weeks measured 48 hrs after last dose. Format: organism-based. Set-up: dose 10-40 mg/kg, route intraperitoneal. As to conditions: in vivo. In outline: as §3
Data set [18] deals with Mus musculus. The experiment in a line: Inhibition of PTEN expression in Balb/C mouse liver at 10 to 40 mg/kg, ip administered thrice a week for 2 weeks measured 48 hrs after last dose by Western blot analysis. Format: functional, organism-based. The method in brief:
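Male Balb/c mice, 6–8 wk, n=4/group, dosed i.p. in PBS 3x/wk for 2 wk and killed 48 h after the last dose. Tissue was homogenized in RIPA buffer with protease inhibitors, and protein was measured by Lowry assay. Lysates were run on 10% PAGE and blotted to PVDF. Blots were probed with rabbit anti-PTEN (1:1000) and HRP anti-rabbit (1:2500), with ECL detection.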

The test system of data set [19] is Mus musculus. The experiment in a line: Toxicity in Balb/C mouse assessed as change in serum glucose levels at 10 to 40 mg/kg, ip administered thrice a week for 2 weeks measured 48 hrs after last dose. Format: organism-based. Set-up: dose 10-40 mg/kg, route intraperitoneal. The note with it: in vivo. The method in brief:
as §3

Data set [20] has as its system Mus musculus. As to the kind of experiment: Toxicity in Balb/C mouse assessed as change in body weight at 10 to 40 mg/kg, ip administered thrice a week for 2 weeks measured 48 hrs after last dose. Format: organism-based. Set-up: dose 10-40 mg/kg, route intraperitoneal. The note with it: in vivo. In outline: as §3
A short description of data set [21]: Drug level in Balb/C mouse liver at 40 mg/kg, ip administered thrice a week for 2 weeks measured 48 hrs after last dose. Format: ADME, organism-based. Set-up: dose 40 mg/kg, route intraperitoneal. The note with it: read-out: Drug uptake. The method in brief: as §4
Data set [22] in a line: Drug level in Balb/C mouse kidney at 40 mg/kg, ip administered thrice a week for 2 weeks measured 48 hrs after last dose. It is filed as ADME, organism-based. Set-up: dose 40 mg/kg, route intraperitoneal. As to conditions: read-out: Drug uptake. The method in brief:
as §4

The test system of data set [23] is Mus musculus. As to the kind of experiment: Toxicity in Balb/C mouse assessed as change in serum ALT levels at 10 to 40 mg/kg, ip administered thrice a week for 2 weeks measured 48 hrs after last dose. It is filed as organism-based. Also on record: dose 10-40 mg/kg, route intraperitoneal. As to conditions: in vivo. In outline: as §3
Data set [24] concerns Mus musculus. As to the kind of experiment: Inhibition of PTEN expression in Balb/C mouse white adipose tissue assessed as reduction of full length transcript at 10 to 40 mg/kg, ip administered thrice a week for 2 weeks measured 48 hrs after last dose […]. It is filed as functional, organism-based.
Data set [25] concerns Mus musculus. As to the kind of experiment: Inhibition of PTEN expression in Balb/C mouse kidney at 10 to 40 mg/kg, ip administered thrice a week for 2 weeks measured 48 hrs after last dose.
Data set [26] concerns Mus musculus. As to the kind of experiment: Toxicity in Balb/C mouse assessed as change in blood urea nitrogen levels at 10 to 40 mg/kg, ip administered thrice a week for 2 weeks measured 48 hrs after last dose. The note with it: in vivo. Also on record: dose 10-40 mg/kg, route intraperitoneal. It is filed as organism-based. In outline:
as §3

The structures appear in SMILES notation. Activity calls are given as the source filed them. The calls are words filed in the database; no cut-off is given here.

As for `Cc1cn(CC(=O)N(CCNC(=O)CN(CCNC(=O)CN(CCNC(=O)CN(CCNC(=O)CN(CCNC(=O)CN(CCNC(=O)CN(CCNC(=O)CN(CCNC(=O)[C@H](CCCCN)N(CCNC(=O)CN(CCNC(=O)CN(CCNC(=O)CN(CCNC(=O)[C@H](CCCCN)NC(=O)[C@H](CCCCN)NC(=O)[C@H](CCCCN)NC(=O)[C@H](CCCCN)NC(=O)[C@H](CCCCN)NC(=O)[C@H](CCCCN)NC(=O)[C@H](CCCCN)NC(=O)[C@@H](N)CCCCN)C(=O)Cn2cnc3c(N)ncnc32)C(=O)Cn2ccc(N)nc2=O)C(=O)Cn2ccc(N)nc2=O)C(=O)Cn2cc(C)c(=O)[nH]c2=O)C(=O)Cn2cnc3c(N)ncnc32)C(=O)Cn2ccc(N)nc2=O)C(=O)Cn2cc(C)c(=O)[nH]c2=O)C(=O)Cn2cnc3c(=O)[nH]c(N)nc32)C(=O)Cn2cc(C)c(=O)[nH]c2=O)C(=O)Cn2ccc(N)nc2=O)C(=O)Cn2ccc(N)nc2=O)CC(=O)NCCN(CC(=O)NCCN(CC(=O)NCCN(CC(=O)NCCN(CC(=O)NCCN(CC(=O)NCCN(CC(=O)NCCN(CC(=O)NCCN(CC(=O)N[C@@H](CCCCN)C(N)=O)C(=O)Cn2cnc3c(N)ncnc32)C(=O)Cn2ccc(N)nc2=O)C(=O)Cn2ccc(N)nc2=O)C(=O)Cn2cnc3c(N)ncnc32)C(=O)Cn2ccc(N)nc2=O)C(=O)Cn2cnc3c(=O)[nH]c(N)nc32)C(=O)Cn2cnc3c(=O)[nH]c(N)nc32)C(=O)Cn2ccc(N)nc2=O)c(=O)[nH]c1=O`, the outcome in the data set on Mus musculus [1], with Mus musculus [6], with Mus musculus [9] and with Mus musculus [11] was Active. The result in the data set on Mus musculus [2] and in the data set on Mus musculus [13] was inactive. Moreover, the Activity result is listed as “Non-toxic” in the data set with Mus musculus [3]; “Non-toxic” in the data set on Mus musculus [4]; “Non-toxic” in the data set with Mus musculus [5]; “Toxic” in the data set on Mus musculus [7]; “Non-toxic” in the data set on Mus musculus [8]; 50% with Mus musculus [10]. In the data set with Mus musculus [12], the Activity is recorded as 200%.

On to `Cc1cn(CC(=O)N(CCNC(=O)CN(CCNC(=O)[C@H](CCCCN)N(CCNC(=O)[C@H](CCCCN)NC(=O)[C@@H](N)CCCCN)C(=O)Cn2cc(C)c(=O)[nH]c2=O)C(=O)Cn2ccc(N)nc2=O)CC(=O)NCCN(CC(=O)NCCN(CC(=O)NCCN(CC(=O)NCCN(CC(=O)NCCN(CC(=O)NCCN(CC(=O)NCCN(CC(=O)NCCN(CC(=O)NCCN(CC(=O)NCCN(CC(=O)NCCN(CC(=O)NCCN(CC(=O)NCCN(CC(=O)N[C@@H](CCCCN)C(N)=O)C(=O)Cn2cnc3c(N)ncnc32)C(=O)Cn2ccc(N)nc2=O)C(=O)Cn2cnc3c(N)ncnc32)C(=O)Cn2cc(C)c(=O)[nH]c2=O)C(=O)Cn2ccc(N)nc2=O)C(=O)Cn2cc(C)c(=O)[nH]c2=O)C(=O)Cn2cnc3c(N)ncnc32)C(=O)Cn2ccc(N)nc2=O)C(=O)Cn2cnc3c(N)ncnc32)C(=O)Cn2ccc(N)nc2=O)C(=O)Cn2cnc3c(=O)[nH]c(N)nc32)C(=O)Cn2cnc3c(N)ncnc32)C(=O)Cn2ccc(N)nc2=O)c(=O)[nH]c1=O`, for which the Activity entry in the data set with Mus musculus [14], in the data set with Mus musculus [16], in the data set on Mus musculus [17], with Mus musculus [19], in the data set with Mus musculus [20] and in the data set with Mus musculus [23] was “Non-toxic” throughout. In addition, the Activity entry in the data set with Mus musculus [26] is “Non-toxic”. Further, the concentration at 48 h in data set [15] was determined as 4 µM; in data set [21] it was 28 µM; in data set [22], 355 µM. Also, the inhibition entry in the data set with Mus musculus [18] and in the data set with Mus musculus [25] was “inactive” each time. The outcome with Mus musculus [24] was inactive.
